Measurements as given in ChEMBL document CHEMBL4049424, “Hydroxypyridinone and 5-Aminolaevulinic Acid Conjugates for Photodynamic Therapy” (J Med Chem, 2017).

Legend:
[1] = Drug metabolism in human doxorubicin resistant MCF7/R cells assessed as formation of protoporphyrin 9 at 100 uM after 6 hrs by fluorescence spectrometer relative to ALA; assay type: ADME, cell-based; settings: mcf7r
Method in brief: (§1)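 MCF-7R monolayers exposed 6 h at 37 °C to ALA, conjugates or ALA hexyl/octyl esters at 1–100 μM in serum-free medium. PpIX emission at 635 nm (405 nm excitation; spectra 600–750 nm) read in wells. Untreated controls subtracted; mean of triplicates in arbitrary units.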

KB [2] = test: Dark toxicity against human KB cells assessed as cell survival at 100 uM after 24 hrs by MTT assay; assay type: cell-based
KB [3] = test: Phototoxicity in human KB cells assessed as reduction in cell viability preincubated for 4 hrs followed by irradiation with blue light at 2.5 J/cm2 and subsequent incubation for 18 hrs measured after 24 hrs post treatment by MTT assay; assay type: functional; settings: for CC50: light or radiation study, read-out: LD50 (the source's name)
Method in brief: (§2)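 Cells seeded ~5 × 10^4 per well, grown 48 h, washed with PBS, then 4 h with compound (five concentrations within 1–100 μM, triplicate, three untreated control wells per plate). Irradiated with blue light, peak ~420 nm, 2.5 J/cm². Medium replaced, cells kept a further 18 h. MTT read at A570 24 h after treatment; survival expressed as percentage of control. LD50 taken from two sets of experiments.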

[4] = Drug metabolism in human KB cells assessed as formation of protoporphyrin 9 preincubated for 2 hrs followed by compound washout measured after 24 hrs by HPLC-based fluorescence analysis; assay type: ADME, cell-based
Method in brief: (§3)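 Cells given ALA or conjugate for 2 h at 37 °C, then fresh medium without compound. At 24 h, lysed in CelLytic (15 min, room temperature), scraped and spun 1800g for 10 min. Supernatant PpIX read by fluorescence at 405/635 nm and normalised per mg protein (BCA). Untreated blanks subtracted.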

[5] = Drug metabolism in human KB cells assessed as formation of protoporphyrin 9 at 100 uM after 6 to 24 hrs by fluorescence spectrometer; assay type: ADME, cell-based
Method in brief: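 Time course in KB cells at 37 °C after 100 μM conjugate, ALA, or 1:1 ALA + HPO mixture in serum-free medium. Well PpIX fluorescence read at 405 nm excitation / 635 nm emission, control autofluorescence subtracted, triplicate means.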

MCF7 = test: Phototoxicity in human MCF7 cells assessed as reduction in cell viability preincubated for 4 hrs followed by irradiation with blue light at 2.5 J/cm2 and subsequent incubation for 18 hrs measured after 24 hrs post treatment by MTT assay; assay type: functional; settings: for CC50: MCF7, light or radiation study, read-out: LD50 (the source's name); method in brief: as §2
[6] = Drug metabolism in human doxorubicin resistant MCF7/R cells assessed as formation of protoporphyrin 9 preincubated for 2 hrs followed by compound washout measured after 24 hrs by HPLC-based fluorescence analysis; assay type: ADME, cell-based; settings: mcf7r; method in brief: as §3
KB [7] = test: Dark toxicity against human KB cells at 200 uM preincubated for 4 hrs followed by compound washout measured after 24 hrs by MTT assay; assay type: cell-based
Method in brief: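 Dark toxicity in KB cells: 200 μM compound for 4 h with no light, removed, cells kept 24 h. Viability by MTT (2 h, A570 after DMSO solubilisation), given as % of untreated controls. Triplicate.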

MCF7R = test: Phototoxicity in human doxorubicin resistant MCF7/R cells assessed as reduction in cell viability preincubated for 4 hrs followed by irradiation with blue light at 2.5 J/cm2 and subsequent incubation for 18 hrs measured after 24 hrs post treatment by MTT assay; assay type: functional; settings: for CC50: light or radiation study, read-out: LD50 (the source's name); method in brief: as §2
[8] = Drug metabolism in human KB cells assessed as protoporphyrin 9 formation at 500 uM preincubated for 1 hr at 4 degC followed by compound washout and subsequent incubation for 4 hrs at 37 degC by fluorescence spectrometer; assay type: ADME, cell-based
Method in brief: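 KB cells exposed 1 h to 500 μM prodrug in clear medium at either 4 °C or 37 °C, plates foil-wrapped. Compound then removed, PBS rinse, fresh medium, both plates 4 h at 37 °C. PpIX read in wells at 405/635 nm after subtracting untreated wells.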

[9] = Drug metabolism in human KB cells assessed as formation of protoporphyrin 9 after 2 to 24 hrs by fluorescence spectrometer; assay type: ADME, cell-based
Method in brief: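 KB monolayers (48 h after seeding ~5×10^4/well) washed, then given prodrug or ALA at 50 μM in serum-free medium at 37 °C. PpIX fluorescence read in wells at 2, 4, 6 and 24 h, excitation 405 nm, emission 635 nm. Untreated wells subtracted for autofluorescence; mean intensity in arbitrary units, triplicate.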

[10] = Drug metabolism in mouse PAM212 cells assessed as formation of protoporphyrin 9 at 0.01 mM after 6 hrs by fluorescence spectrometer relative to ALA; assay type: ADME, cell-based; settings: pam212, 6 h, 10 µM
[11] = Dark toxicity against human KB cells assessed as cell survival at 100 uM after 4 hrs by MTT assay; assay type: cell-based; settings: read-out: Survival
Method in brief: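 Cells seeded ~5 × 10^4 per well, grown 48 h, washed with PBS, then exposed to compound in medium for 4 h without irradiation. Incubation then continued for 24 h after prodrug removal. Viability by MTT (1 mg/mL, 2 h), formazan dissolved in DMSO, A570, expressed as percentage of untreated control wells on the same plate. Triplicate.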

CNE-2 [12] = test: Phototoxicity in human CNE2 cells assessed as reduction in cell viability preincubated for 4 hrs followed by irradiation with 4 J/cm2 light dose measured after 24 hrs by MTT assay; assay type: functional
KB [13] = test: Dark toxicity against human KB cells preincubated for 4 hrs followed by compound washout measured after 24 hrs by MTT assay; assay type: cell-based
Method in brief: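 KB cells seeded ~5×10^4/well, grown 48 h, PBS-washed, then exposed to compound for 4 h without irradiation. Medium replaced and cells kept a further ~24 h. Survival by MTT (1 mg/mL in EMEM, 2 h), formazan dissolved in DMSO, A570, expressed as % of untreated control wells. Triplicate wells.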

CNE-2 [14] = test: Potency index, ratio of ALA LD80 to test compound LD80 for phototoxicity against human CNE2 cells; assay type: functional
[15] = Drug metabolism in human doxorubicin resistant MCF7/R cells assessed as formation of protoporphyrin 9 at 100 uM after 6 hrs by fluorescence spectrometer; assay type: ADME, cell-based; settings: mcf7r; method in brief: as §1
CNE-2 [16] = test: Phototoxicity in human CNE2 cells assessed as reduction in cell viability preincubated for 4 hrs followed by irradiation with 6 J/cm2 light dose measured after 24 hrs by MTT assay; assay type: functional

SMILES | Activity (KB [2]) | Activity (KB [3]) | CC50 (KB [3]) [µM] | Activity (MCF7) | CC50 (MCF7) [µM] | Activity (KB [7]) | Activity (MCF7R) | CC50 (MCF7R) [µM] | Drug metabolism [8] | Drug metabolism [9] | further results
CCc1c(O)c(=O)ccn1CCOCCOCCOC(=O)CCC(=O)CN.Cl | Non-Toxic | Dose-dependent effect | 19.6 | Dose-dependent effect | 15.8 | Non-Toxic | Dose-dependent effect | 11.3 | Metabolite_Detected | Metabolite_Detected | fold change (FC) [1]: 20; Drug metabolism [4]: Metabolite_Detected; Drug metabolism [5]: Metabolite_Detected; Drug metabolism [6]: Metabolite_Detected
COC(=O)CCC(=O)CNC(=O)[C@H](Cc1ccccc1)NC(C)=O |  |  |  |  |  |  |  |  |  |  | fold change (FC) [10]: 5
CCCCCCOC(=O)CCC(=O)CN [HEXAMINOLEVULINATE] |  | Dose-dependent effect | 2.6 | Dose-dependent effect | 9.3 |  | Dose-dependent effect | 8.4 |  | Metabolite_Detected | viability at 4 h, 100 µM [11]: 9%; LD80 (CNE-2 [12]): 0.03 mM; Activity (KB [13]): Toxic; Ratio (CNE-2 [14]): 40
NCC(=O)CCC(=O)O [AMINOLEVULINIC ACID] | Non-Toxic | Dose-dependent effect | 124 | Dose-dependent effect | 131 | Non-Toxic | Dose-dependent effect | 122 | Metabolite_Notdetected |  | Drug metabolism [15]: Metabolite_Detected; LD80 (CNE-2 [16]): 0.75 mM
